Source: PubChem BioAssay AID540324 (Johns Hopkins Ion Channel Center, 2011)
Unmarked numbers belong to inactive results. Calls of active or inactive are those of the source.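 The calls were made as follows: active = maximum inhibition above 30% at any tested concentration, with a dose response curve fitted; inactive = no inhibition at any dose or no dose response curve.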

Test: parental HEK293 potassium flux blockers – cell-based, FluxOR thallium flux, concentration-response, set 2, counter-screen for KCNK9 inhibitor project, SAR follow-up (AID 540324)
Conditions: FluxOR fluorescence ratio; series mostly up to 30 µM; flux ratio, lower = inhibition: at the top concentration
Outline: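 Assay system: parental HEK293 cells. Probe or stimulus: K+/Tl+ sulfate stimulus, 5x stock. Compound dosing: 10 concentrations. Times: dye loading 90 min at room temperature in dark, compound exposure 20 min. Technique: FluxOR thallium-flux fluorescence. Repeats: at least two replicates per compound.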

Question: With COc1cccc(OC)c1C(=O)Nc1cccc(NC(=O)c2cccc(C)c2)c1 as the molecule, how does the “flux ratio, lower = inhibition” value read?
Answer: The value was 0.166.

Question: Which “flux ratio, lower = inhibition” value does the source give for Cc1cccc(C(=O)Nc2cccc(NC(=O)c3ccccc3C(C)C)c2)c1 here?
Answer: Its value is 0.155.

Question: With CCOc1ccccc1C(=O)Nc1cccc(NC(=O)c2ccccc2C(F)(F)F)c1 as the molecule, how does the “flux ratio, lower = inhibition” value read?
Answer: Its value is 0.166.

Question: With CCOc1ccccc1NC(=O)c1cccc(NC(=O)C2CCOC2)c1 (stereo unspecified) as the molecule, how does the “flux ratio, lower = inhibition” value read?
Answer: Its value is 0.19.

Question: For CCOc1ccccc1NC(=O)c1cccc(NC(=O)c2ccccc2C)c1, which “flux ratio, lower = inhibition” value is on record?
Answer: The value was 0.124.

Question: For COc1cccc(-c2n[nH]c(=S)n2C(C)C2CC3CCC2C3)c1 (stereo unspecified), which “flux ratio, lower = inhibition” value is on record?
Answer: Its value is 0.135.

Question: Which “flux ratio, lower = inhibition” value does the source give for Cc1cccc(C(=O)Nc2cccc(NC(=O)c3ccccc3OC(F)(F)F)c2)c1 here?
Answer: Its value is 0.15.

Question: With COc1ccccc1C(=O)Nc1cccc(NC(=O)c2cccc(C)c2)c1 as the molecule, how does the “flux ratio, lower = inhibition” value read?
Answer: Its value is 0.169.

Question: With COc1ccccc1C(=O)Nc1cccc(NC(=O)c2ccccc2)c1 as the molecule, how does the “flux ratio, lower = inhibition” value read?
Answer: Its value is 0.149.

Question: Which “flux ratio, lower = inhibition” value does the source give for CCOc1ccccc1NC(=O)c1cccc(NC(=O)c2ccc(C(F)(F)F)cc2)c1 here?
Answer: Its value is 0.208.

Question: Which “flux ratio, lower = inhibition” value does the source give for CCOc1ccccc1NC(=O)c1cccc(NC(=O)c2ccccc2C(F)(F)F)c1 here?
Answer: The value was 0.17.

Question: For CC(c1ccccc1)n1c(-c2ccco2)n[nH]c1=S (stereo unspecified), which “flux ratio, lower = inhibition” value is on record?
Answer: Its value is 0.248.

Question: For CCOc1ccccc1NC(=O)c1cccc(C(=O)NC2CCCC2)c1, which “flux ratio, lower = inhibition” value is on record?
Answer: The value was 0.197.

Question: For O=C(Nc1cccc(NC(=O)c2ccccc2)c1)c1ccccc1, which “flux ratio, lower = inhibition” value is on record?
Answer: The value was 0.194.

Question: For O=C(Nc1cccc(NC(=O)c2ccco2)c1)c1ccccc1, which “flux ratio, lower = inhibition” value is on record?
Answer: Its value is 0.189.

Question: With COc1ccccc1NC(=O)c1cccc(NC(=O)C2CCCCC2)c1 as the molecule, how does the “flux ratio, lower = inhibition” value read?
Answer: Its value is 0.16.

Question: Which “flux ratio, lower = inhibition” value does the source give for Cc1cccc(C(=O)Nc2cccc(NC(=O)c3ccccc3C(F)(F)F)c2)c1 here?
Answer: Its value is 0.183.

Question: For CC(C1CC2CCC1C2)n1c(-c2ccc(Cl)cc2)n[nH]c1=S (stereo unspecified), which “flux ratio, lower = inhibition” value is on record?
Answer: Its value is 0.322.

Question: With Cc1cccc(C(=O)Nc2cccc(NC(=O)c3ccccc3)c2)c1 as the molecule, how does the “flux ratio, lower = inhibition” value read?
Answer: The value was 0.164.

Question: Which outcome does the source give for O=C(Nc1cccc(NC(=O)c2ccc(C(F)(F)F)cc2)c1)c1ccccc1 here?
Answer: Its outcome is “inactive”.

Question: With CC(C)(C)c1ccc(C(=O)Nc2cccc(NC(=O)c3ccccc3)c2)cc1 as the molecule, how does the “flux ratio, lower = inhibition” value read?
Answer: Its value is 0.185.

Question: Which “flux ratio, lower = inhibition” value does the source give for COc1ccccc1C(=O)Nc1cccc(NC(=O)c2ccccc2C)c1 here?
Answer: The value was 0.148.

Question: With Cc1cccc(C(=O)Nc2cccc(NC(=O)c3ccccc3C)c2)c1 as the molecule, how does the “flux ratio, lower = inhibition” value read?
Answer: The value was 0.158.

Question: Which “flux ratio, lower = inhibition” value does the source give for CCOc1ccccc1NC(=O)c1cccc(NC(=O)c2cccc(Cl)c2)c1 here?
Answer: Its value is 0.159.

Question: Which “flux ratio, lower = inhibition” value does the source give for O=C(Nc1cccc(NC(=O)c2ccccc2C(F)(F)F)c1)c1ccccc1 here?
Answer: Its value is 0.163.

Question: With O=C(Nc1cccc(NC(=O)c2ccsc2)c1)c1ccccc1 as the molecule, how does the “flux ratio, lower = inhibition” value read?
Answer: The value was 0.179.

Question: Which “flux ratio, lower = inhibition” value does the source give for O=C(Nc1cccc(NC(=O)c2ccc(F)cc2)c1)c1ccccc1 here?
Answer: Its value is 0.204.

Question: With Cc1cccc(C(=O)Nc2cccc(NC(=O)c3ccc(N(C)C)cc3)c2)c1 as the molecule, how does the “flux ratio, lower = inhibition” value read?
Answer: The value was 0.208.

Question: With CCOc1ccccc1NC(=O)c1cccc(NC(=O)c2ccccc2OC(F)(F)F)c1 as the molecule, how does the “flux ratio, lower = inhibition” value read?
Answer: Its value is 0.165.

Question: With CC(C1CC2CCC1C2)n1c(-c2ccccc2Cl)n[nH]c1=S (stereo unspecified) as the molecule, how does the “flux ratio, lower = inhibition” value read?
Answer: The value was 0.205.

Question: For CCOc1ccccc1NC(=O)c1cccc(NC(=O)c2ccccc2)c1, which “flux ratio, lower = inhibition” value is on record?
Answer: Its value is 0.157.

Question: With CCOc1ccccc1C(=O)Nc1cccc(NC(=O)c2cccc(C)c2)c1 as the molecule, how does the “flux ratio, lower = inhibition” value read?
Answer: Its value is 0.15.

Question: With CCOc1ccccc1NC(=O)c1cccc(NC(=O)C2CCCC2)c1 as the molecule, how does the “flux ratio, lower = inhibition” value read?
Answer: The value was 0.16.

Question: For CCOc1ccccc1NC(=O)c1cccc(NC(=O)C2CCCO2)c1 (stereo unspecified), which “flux ratio, lower = inhibition” value is on record?
Answer: The value was 0.189.

Question: With CCOc1ccccc1NC(=O)c1cccc(NC(=O)c2cccc(OC)c2)c1 as the molecule, how does the “flux ratio, lower = inhibition” value read?
Answer: The value was 0.162.

Question: With COc1ccc(C(=O)Nc2cccc(NC(=O)c3ccccc3)c2)cc1 as the molecule, how does the “flux ratio, lower = inhibition” value read?
Answer: Its value is 0.191.
